What is called Ki is the dissociation constant of the complex between target and ligand, obtained from inhibition or displacement. A word on the IC50: it is the point on the concentration scale where inhibition reaches its midpoint.

Results on 11 compounds are retold here after ChEMBL document CHEMBL1142267, “Optimization of alpha-ketooxazole inhibitors of fatty acid amide hydrolase” (J Med Chem, 2008).

Test [1] deals with T1, Fatty-acid amide hydrolase 1 (Homo sapiens, UniProt O00519).
T1 sequence (O00519 whole entry): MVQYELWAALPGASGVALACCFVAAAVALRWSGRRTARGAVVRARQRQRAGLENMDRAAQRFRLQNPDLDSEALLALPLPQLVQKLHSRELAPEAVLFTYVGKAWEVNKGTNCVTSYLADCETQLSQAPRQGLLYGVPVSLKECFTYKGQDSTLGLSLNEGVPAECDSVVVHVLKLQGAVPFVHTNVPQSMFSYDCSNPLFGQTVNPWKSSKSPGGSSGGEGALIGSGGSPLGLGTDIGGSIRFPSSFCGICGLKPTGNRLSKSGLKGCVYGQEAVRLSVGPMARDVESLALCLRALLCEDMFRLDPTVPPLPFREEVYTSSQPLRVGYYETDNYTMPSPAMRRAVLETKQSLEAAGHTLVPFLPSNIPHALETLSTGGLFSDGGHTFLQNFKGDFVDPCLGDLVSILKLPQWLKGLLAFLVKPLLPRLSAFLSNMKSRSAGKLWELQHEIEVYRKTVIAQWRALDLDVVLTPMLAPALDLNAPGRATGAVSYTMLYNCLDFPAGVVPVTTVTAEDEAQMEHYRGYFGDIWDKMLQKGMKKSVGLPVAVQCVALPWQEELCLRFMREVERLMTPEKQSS

Test [2] deals with T1, Fatty-acid amide hydrolase 1. As to the kind of experiment: Inhibition of human recombinant FAAH expressed COS7 cells. The test is classed as cell-based, COS-7. The essentials: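 Enzyme source was solubilized membrane lysate of COS-7 cells transiently transfected with full-length human FAAH cDNA. Substrate 10 µM 14C-oleamide in pH 9.0 Tris/EDTA/glycerol/Triton X-100/Hepes buffer at room temperature, with three inhibitor concentrations. Reactions quenched in 0.1 N HCl at three time points, then EtOAc extraction and TLC of oleamide versus oleic acid. Ki from Dixon plot.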

Test [3] concerns the target T2, Fatty-acid amide hydrolase 1 (Rattus norvegicus, UniProt P97612).
T2 sequence (P97612 whole entry): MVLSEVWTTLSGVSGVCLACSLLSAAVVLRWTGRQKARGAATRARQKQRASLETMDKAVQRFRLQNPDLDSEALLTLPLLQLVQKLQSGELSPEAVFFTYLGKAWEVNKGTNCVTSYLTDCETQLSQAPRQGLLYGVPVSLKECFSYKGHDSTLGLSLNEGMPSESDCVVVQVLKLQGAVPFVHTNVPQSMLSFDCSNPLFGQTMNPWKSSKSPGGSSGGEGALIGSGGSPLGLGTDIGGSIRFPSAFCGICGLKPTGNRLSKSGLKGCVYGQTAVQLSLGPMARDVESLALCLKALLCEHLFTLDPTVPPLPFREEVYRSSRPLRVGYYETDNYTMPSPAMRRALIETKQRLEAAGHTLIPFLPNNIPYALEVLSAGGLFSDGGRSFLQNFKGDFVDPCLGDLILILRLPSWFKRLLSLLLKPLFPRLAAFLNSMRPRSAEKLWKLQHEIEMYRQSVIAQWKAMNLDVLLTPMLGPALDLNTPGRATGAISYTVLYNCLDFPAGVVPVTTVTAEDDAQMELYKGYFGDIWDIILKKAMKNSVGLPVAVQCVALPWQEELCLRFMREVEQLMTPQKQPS
The experiment in a line: Inhibition of rat recombinant FAAH expressed in Escherichia coli.

The target in test [4] is T3, Neutral cholesterol ester hydrolase 1 (Homo sapiens, UniProt Q6PIU2).
T3 sequence (Q6PIU2 whole entry): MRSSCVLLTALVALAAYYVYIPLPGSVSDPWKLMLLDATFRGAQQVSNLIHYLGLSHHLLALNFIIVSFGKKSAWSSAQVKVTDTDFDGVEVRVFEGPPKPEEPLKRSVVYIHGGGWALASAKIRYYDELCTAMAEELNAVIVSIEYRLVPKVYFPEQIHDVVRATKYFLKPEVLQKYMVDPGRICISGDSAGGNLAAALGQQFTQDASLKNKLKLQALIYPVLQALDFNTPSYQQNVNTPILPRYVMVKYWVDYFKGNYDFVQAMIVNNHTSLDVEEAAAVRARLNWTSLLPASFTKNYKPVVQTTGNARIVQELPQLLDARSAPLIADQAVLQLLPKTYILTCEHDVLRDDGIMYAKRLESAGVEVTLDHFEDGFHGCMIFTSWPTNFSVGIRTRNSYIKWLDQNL
As to the kind of experiment: Inhibition of KIAA1363.

The target in another test is T4, Liver carboxylesterase 1 (Homo sapiens, UniProt P23141).
T4 sequence (P23141 whole entry): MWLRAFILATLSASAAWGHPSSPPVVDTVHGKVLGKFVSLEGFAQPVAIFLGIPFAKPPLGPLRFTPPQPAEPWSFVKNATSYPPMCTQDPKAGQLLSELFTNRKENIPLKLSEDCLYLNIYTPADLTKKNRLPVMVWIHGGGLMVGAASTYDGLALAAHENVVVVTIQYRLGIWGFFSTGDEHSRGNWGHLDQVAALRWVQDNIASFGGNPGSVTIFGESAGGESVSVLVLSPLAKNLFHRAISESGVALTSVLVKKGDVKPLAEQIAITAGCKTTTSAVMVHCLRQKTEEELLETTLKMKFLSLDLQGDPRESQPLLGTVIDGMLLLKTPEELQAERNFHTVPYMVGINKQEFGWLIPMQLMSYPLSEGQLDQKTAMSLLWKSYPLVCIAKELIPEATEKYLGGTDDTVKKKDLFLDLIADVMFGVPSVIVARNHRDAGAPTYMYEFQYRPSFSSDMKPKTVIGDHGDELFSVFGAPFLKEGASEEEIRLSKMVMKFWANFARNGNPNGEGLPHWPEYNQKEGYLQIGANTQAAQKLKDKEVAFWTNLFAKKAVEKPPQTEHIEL

Test [5] is described as follows: Selectivity for rat recombinant FAAH over KIAA1363.
Test [6] can be described thus: Selectivity for rat recombinant FAAH over TGH.
Test [7] can be described thus: Selectivity for TGH over rat recombinant FAAH.

Compound `CCCCCCCC/C=C\CCCCCCCC(=O)c1ncco1` yielded a Ki in test [1] of 0.1 µM.

Turning to `O=C(CCc1ccc(COc2ccccc2)cc1)c1ncc(C(F)(F)F)o1`, the results for the Ki in test [2] and in test [3] were 0.00067 µM and 0.0008 µM, respectively.

For `O=C(CCc1ccc(COc2ccccc2)cc1)c1ncco1`, the values for the concentration for half-maximal inhibition (IC50) (in test [4]; against Liver carboxylesterase 1; in test [3]) were greater than 100 µM, 0.27 µM and 0.27 µM, respectively. Moreover, the Ratio IC50 in test [5] is greater than 370; in test [6] it was 1. In test [3], the Ki turned out to be 0.025 µM. Besides, the Selectivity ratio in test [7] worked out at 1.

Consider `O=C(CCc1ccc(-c2ccccc2)cc1)c1ncco1`, for which the values for the IC50 (in test [4]; on Liver carboxylesterase 1; in test [3]) were greater than 100 µM, 0.0045 µM and 0.18 µM, respectively. In addition, the Ratio IC50 in test [5] was greater than 550; in test [6] it was 0.025. For the same compound, the Ki in test [3] was 0.016 µM. Also, the Selectivity ratio in test [7] was 1.

As to `O=C(CCc1ccc(Oc2ccccc2)cc1)c1ncc(C(F)(F)F)o1`, the Ki in test [2] came out at 0.001 µM; in test [3] it was 0.002 µM.

Turning to `O=C(O)c1cnc(C(=O)CCc2ccc(Oc3ccccc3)cc2)o1`, the values for the IC50 (in test [4]; against Liver carboxylesterase 1; in test [3]) were greater than 100 µM, 2.4 µM and 0.08 µM, respectively. Moreover, the Ratio IC50 in test [5] is greater than 1250; in test [6] it was 30. Also, the Ki in test [3] was found to be 0.041 µM.

Take `O=C(CCc1ccc(Oc2ccccc2)cc1)c1ncco1`: the IC50 in test [4] is greater than 100 µM; against Liver carboxylesterase 1, 0.03 µM; in test [3], 0.5 µM. The Ratio IC50 in test [5] was greater than 200; in test [6], 0.06. The Ki in test [3] worked out at 0.077 µM. The Selectivity ratio in test [7] amounted to 1.

For `N#Cc1cnc(C(=O)CCc2ccc(COc3ccccc3)cc2)o1`, the Ki in test [2] stood at 0.00051 µM; in test [3] it was 0.0005 µM. The IC50 in test [4] came out at 19 µM; on Liver carboxylesterase 1, 0.1 µM; in test [3] it was 0.002 µM. The Ratio IC50 in test [5] turned out to be 9500; in test [6], 50. In test [5], the Selectivity ratio was greater than 1000.

For `O=C(O)c1cccc(-c2cnc(C(=O)CCc3ccc(Oc4ccccc4)cc3)o2)n1`, the IC50 is greater than 100 µM in test [4], greater than 100 µM against Liver carboxylesterase 1 and 0.02 µM in test [3]. The Ratio IC50 in test [5] and in test [6] was greater than 5000 throughout.

`N#Cc1cnc(C(=O)CCc2ccc(Oc3ccccc3)cc2)o1`: the Ki in test [2] came out at 0.00085 µM; in test [3] it was 0.0008 µM. Moreover, the IC50 was determined as 20 µM in test [4], 0.016 µM at Liver carboxylesterase 1 and 0.005 µM in test [3]. The figures for the Ratio IC50 in test [5] and in test [6] were 4000 and 3, respectively. Moreover, in test [5], the Selectivity ratio is greater than 1000.

For the compound `O=C(O)c1cccc(-c2cnc(C(=O)CCc3ccc(-c4ccccc4)cc3)o2)n1`, the IC50 is greater than 100 µM in test [4], greater than 100 µM at Liver carboxylesterase 1 and 0.006 µM in test [3]. Further, the Ratio IC50 in test [5] and in test [6] was greater than 17000 throughout.
